From PubChem BioAssay
APJ antag: antagonists of human apelin receptor APJ, primary screen, CHO-K1 cells, beta-arrestin complementation, luminescence | AID 2521, 2010 | inhibition, % at 20 µM | 330,000 tested, 0.32% active | P35414;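 active means inhibition above about 40% at 20 µM, limit read from the data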;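 further: cells challenged with 10 nM apelin-13 agonist together with compound; plate controls were apelin-13 plus DMSO wells for no effect and DMSO wells lacking apelin-13 for full effect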
Target sequence (P35414 whole entry, looked up): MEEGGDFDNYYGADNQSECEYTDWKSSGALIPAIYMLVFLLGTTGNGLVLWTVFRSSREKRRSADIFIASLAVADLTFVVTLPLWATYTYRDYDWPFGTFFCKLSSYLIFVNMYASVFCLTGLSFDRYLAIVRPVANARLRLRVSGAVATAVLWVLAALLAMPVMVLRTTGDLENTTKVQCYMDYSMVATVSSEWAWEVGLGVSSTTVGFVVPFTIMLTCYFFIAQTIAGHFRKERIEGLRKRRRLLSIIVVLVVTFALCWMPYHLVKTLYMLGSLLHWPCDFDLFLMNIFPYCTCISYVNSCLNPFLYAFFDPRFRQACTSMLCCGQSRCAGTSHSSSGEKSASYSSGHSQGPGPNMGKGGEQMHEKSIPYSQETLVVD
CCR6 antag: CCR6 receptor antagonists, primary screen, cell-based, CHO-K1, luminescence, beta-arrestin, uHTS; C-C chemokine receptor type 6 (Homo sapiens), P51684; AID 493098, 2011; 340,000 tested, 0.49% active; inhibition, % at 20 µM; CHO-K1 CCR6 PathHunter beta-arrestin, CCL20-stimulated;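 active means compounds whose inhibition of the agonist-driven luminescence signal at 20 µM reaches about 50%, limit read from the data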;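 further: cells stimulated with CCL20 at 14 nM final; plate controls were DMSO with CCL20 for no effect and DMSO without agonist for full effect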
APJ ag: agonists of human apelin receptor APJ, primary screen, CHO-K1 cells, PathHunter beta-arrestin, luminescence | 0% DMSO wells, 100% apelin | activation, % at 20 µM | 330,000 tested, 0.11% active;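 active means activation more than six SD over the plate average, tested at 20 µM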;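 further: 0% = DMSO alone and 100% = apelin-13 at 10 nM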
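system = engineered CHO-K1 APJ arrestin reporter cells | input = 1000 cells per well | timing = overnight seeding, 90 min compound at 25 °C, 1 h detection | measured by = enzyme-fragment complementation luminescence | read-out = beta-arrestin recruitment to APJ as agonist activity, luminescent signal | control set = negative DMSO alone, positive Apelin-13 at 10 nM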
EBI2 antag: EBI2 receptor antagonists, beta-arrestin recruitment, primary screen, cell-based, luminescence, 7a,25-OHC stimulation, uHTS. 7a,25-OHC stimulated. inhibition, % at 5 µM. 360,000 tested, 0.81% active; in the data active means inhibition above about 38%;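 further: enzyme fragment complementation signal reports receptor beta-arrestin coupling in cells; 0% = agonist plus DMSO wells and 100% = wells without agonist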
CXCR6 block: CXCR6 receptor inhibitors, primary screen, cell-based, beta-arrestin, luminescence, CHO-K1 PathHunter, 1536-well; 360,000 tested, 0.36% active; C-X-C chemokine receptor type 6 (Homo sapiens), O00574; inhibition, % at 20 µM; in the data active means inhibition above about 34%, passing the limit was not always enough;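 further: antagonist mode with CXCL16 agonist at 10 nM final; 0% = 10 nM CXCL16 with DMSO and 100% = unstimulated wells without agonist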
CXCR6 confirm: CXCR6 receptor antagonists, confirmation, cell-based, single concentration, beta-arrestin, luminescence; shares compounds with CXCR6 block; CHO-K1 CXCR6 PathHunter beta-arrestin; inhibition, % at 20 µM; 700 tested, 65% active; AID 602409, 2012;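 active means mean inhibition over four retests above 40%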;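 further: receptor stimulated with 10 nM CXCL16 agonist; beta-galactosidase fragment complementation upon beta-arrestin recruitment to receptor; plate controls were CXCL16 plus DMSO for no effect and DMSO without CXCL16 for full effect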
An asterisk follows results filed as active; . = not tested or not shown. Compounds with a hit are over-represented: about 1.5% of the library has one in this group of screens.

SMILES	APJ antag	CCR6 antag	APJ ag	EBI2 antag	CXCR6 block	CXCR6 confirm
C=CCn1c(N)c(C(=O)OC(C)CC)c2nc3ccccc3nc21 (stereo unspecified)	.	19	.	8	12	.
CCOC(=O)C1NN=C(C(=O)c2ccccc2)C1c1ccccc1 (stereo unspecified)	18	36	-2	-2	12	.
COc1ccc(N2C[C@H](CSC)[C@@H](CC(=O)Nc3ccccc3)C2=O)cc1	.	.	.	-6	43*	23
COc1ccccc1-c1noc(CCC(=O)Nc2cccc(C)c2)n1	9	21	-4	8	62*	-5
CN(c1ccc(OCC(=O)NCCc2ccccc2)cc1)S(=O)(=O)c1ccc(Cl)cc1	-7	31	-5	34	10	.
O=c1c2ccccc2sn1-c1ccccc1	-12	76*	2	13	86*	16
Cc1ccc(C(=O)N/C(=C/c2ccccc2)C(=O)NCC2CCCO2)cc1 (stereo unspecified)	1	-1	-2	-6	-5	.
Cc1ccc(NC(=S)N/N=C/c2ccc([N+](=O)[O-])s2)cc1	-21	72*	1	50*	52*	72*
CCC1=NN(C(=O)c2ccc(Br)cc2)C(O)(c2ccccc2)C1 (stereo unspecified)	30	73*	-5	16	48*	34
Cc1cccc(C)c1NC(=O)C(c1ccnc2ccccc12)N1CCN(C)CC1 (stereo unspecified)	.	.	.	-2	.	.
Cn1c(=O)cc(SCC(=O)NCCN2CCN(c3ccccc3F)CC2)c2cc(Cl)ccc21	13	1	-2	0	2	.
O=C(CSc1nnc(-c2ccco2)n1-c1ccccc1)N1CCOCC1	7	4	-6	-2	63*	12
C/C(=N\Nc1nc2ccccc2s1)c1ccc(Br)s1	11	-4	0	22	3	.
C/C(=N\Nc1nc2ccccc2[nH]1)c1ccccn1	38	.	-7	9	42*	70*
O=C1C=CC2(C=C1)O[C@H](Cc1ccccc1)[C@@H](Cc1ccccc1)O2	.	94*	.	85*	76*	71*
O=C(Nc1nnc(-c2cccs2)o1)c1cccc(Oc2ccccc2)c1	-45	34	-3	-2	44*	37
O=C(COC(=O)C1CCN(S(=O)(=O)c2cccs2)CC1)c1cc2ccccc2o1	37	74*	-12	15	34*	42*
Cc1cc(C)nc(SC2=CS(=O)(=O)c3ccccc32)n1	-11	13	-4	-54	9	.
S=C(NCCN1CCOCC1)Nc1ccc(Cl)cc1	16	2	-2	1	-4	.
CCOc1cc(CNCCO)c(Cl)cc1OCC(=O)NCCc1ccccc1	-7	-6	-1	8	71*	13
COc1ccccc1C(NC(=O)C1CCN(CCOc2ccc(Cl)cc2Cl)CC1)c1ccccn1 (stereo unspecified)	.	.	.	7	-1	.
OC(c1cccc(Cl)c1)c1nc(-c2csc3ccccc23)cs1 (stereo unspecified)	.	.	.	2	-4	.
OC(COc1ccc(Cl)cc1)CN1CCCCC1 (stereo unspecified)	1	8	-1	-6	-2	.
O=C(COc1ccc(F)cc1Cl)Nc1nc(-c2ccccn2)cs1	8	.	-3	-4	46*	38
Cc1ccc(NC(=O)c2cc(N3C(=O)C=CC3=O)ccc2N2CCOCC2)cc1Cl	.	97*	.	-3	60*	38
O=C(Nc1nnc([C@H]2C[C@H](O)[C@@H](CO)O2)s1)Nc1ccccc1Oc1ccccc1	.	.	.	-5	4	.
N#Cc1c(SCC(N)=O)nsc1SCc1ccccc1Cl	1	18	-4	-8	83*	0
CC(Oc1ccc(F)cc1)C(=O)Nc1nc(-c2ccccn2)cs1 (stereo unspecified)	-2	71*	-7	-8	67*	87*
Cc1cccc(C(=O)Nc2ccc(C(=O)/C=C/c3cccnc3)cc2)c1	.	34	.	33	36*	44*
CCCCc1ccc(-n2nnnc2SCC(=O)Nc2cc(OC)c([N+](=O)[O-])cc2C)cc1	7	1	-2	22	75*	13
